Results: ChEMBL document CHEMBL3425439, “Disubstituted Bis-THF Moieties as New P2 Ligands in Nonpeptidal HIV-1 Protease Inhibitors (II)” (J Med Chem, 2015)

Legend:
[1] = system: Human immunodeficiency virus 1; assay: Antiviral activity against HIV-1 M2 harboring protease L10I, I13V, M46I, I50V, L63P, L76V mutant infected in human MT4 cells assessed as inhibition of viral replication after 3 days by GFP reporter gene assay; assay type: functional, organism-based; settings: Human immunodeficiency virus 1, M2, MT4, 72 h
Procedure, shortened: (§1)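 Cell-based replication assay in MT4 cells carrying an LTR-GFP readout (HIV tat drives GFP). Serial compound concentrations were mixed with cells at 150 000 cells/mL and 200 CCID50 of virus, incubated 3 days at 37 °C, 5% CO2. Percent inhibition per concentration gave dose-response curves for EC50/pEC50. Run in quadruplicate. Mock-infected parallel cultures at the same concentrations gave CC50.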

[2] = system: Human immunodeficiency virus 1; assay: Antiviral activity against wild type HIV-1 3B infected in human MT4 cells assessed as inhibition of viral replication after 3 days by GFP reporter gene assay in presence of human serum; assay type: functional, organism-based; settings: Human immunodeficiency virus 1, 3B, MT4, 72 h
[3] = system: Human immunodeficiency virus 1; assay: Antiviral activity against HIV-1 M3 harboring protease L10I, K20R, M36I, G48V, I62V, A71V, V82A, I93L mutant infected in human MT4 cells assessed as inhibition of viral replication after 3 days by GFP reporter gene assay; assay type: functional, organism-based; settings: Human immunodeficiency virus 1, M3, MT4, 72 h; procedure, shortened: as §1
[4] = system: Human immunodeficiency virus 1; assay: Antiviral activity against HIV-1 M1 harboring protease L10I, M46I, I64V, I84V, L90M, I93L mutant infected in human MT4 cells assessed as inhibition of viral replication after 3 days by GFP reporter gene assay; assay type: functional, organism-based; settings: Human immunodeficiency virus 1, M1, MT4, 72 h; procedure, shortened: as §1
[5] = system: Human immunodeficiency virus 1; assay: Ratio of EC50 for HIV-1 M1 harboring protease L10I, M46I, I64V, I84V, L90M, I93L mutant to EC50 for wild type HIV-1 3B; assay type: functional
[6] = system: Human immunodeficiency virus 1; assay: Ratio of EC50 for HIV-1 M3 harboring protease L10I, K20R, M36I, G48V, I62V, A71V, V82A, I93L mutant to EC50 for wild type HIV-1 3B; assay type: functional
[7] = system: Human immunodeficiency virus 1; assay: Ratio of EC50 for HIV-1 M2 harboring protease L10I, I13V, M46I, I50V, L63P, L76V mutant to EC50 for wild type HIV-1 3B; assay type: functional
[8] = system: Human immunodeficiency virus 1; assay: Antiviral activity against wild type HIV-1 3B infected in human MT4 cells assessed as inhibition of viral replication after 3 days by GFP reporter gene assay; assay type: functional, organism-based; settings: Human immunodeficiency virus 1, 3B, MT4, 72 h
Procedure, shortened: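 MT4 cells (150 000 cells/mL) were infected with wild-type HIV-1/LAI at 200 CCID50 across a compound concentration range. Plates were incubated 3 days at 37 °C and 5% CO2. Replication was read as GFP driven by HIV-tat binding LTR sequences. EC50 was taken from dose-response curves of percent inhibition, in quadruplicate. Mock-infected parallel cultures gave CC50 from reduced GFP.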

Row | SMILES | EC50 [1] [nM] | EC50 [2] [nM] | EC50 [3] [nM] | EC50 [4] [nM] | Ratio EC50 [5] | Ratio EC50 [6] | Ratio EC50 [7] | EC50 [8] [nM]
1 | COc1ccc(S(=O)(=O)N(CC(C)C)C[C@@H](O)[C@H](Cc2ccccc2)NC(=O)O[C@H]2CO[C@H]3OC[C@H](OCC(=O)NCc4ccccc4)[C@H]32)cc1 | 4.4 | 4.6 | 1 | 3.3 | 5.6 | 1.7 | 7.5 | 0.6
2 | COc1ccc(S(=O)(=O)N(CC(C)C)C[C@@H](O)[C@H](Cc2ccccc2)NC(=O)O[C@H]2CO[C@H]3OC[C@H](O)[C@H]32)cc1 | 6.7 | 12.4 | 1.6 | 6.9 | 1.1 | 0.2 | 1 | 6.5
3 | CNc1nc2ccc(S(=O)(=O)N(CC(C)C)C[C@@H](O)[C@H](Cc3ccccc3)NC(=O)O[C@H]3CO[C@H]4OC[C@H](OCC(=O)N(C)C)[C@H]43)cc2o1 | 83.8 | 243 | 50.4 | 102 | 0.4 | 0.2 | 0.3 | 249
4 | CC(C)CN(C[C@@H](O)[C@H](Cc1ccccc1)NC(=O)O[C@H]1CO[C@H]2OC[C@H](OC(=O)NCc3ccccc3)[C@H]21)S(=O)(=O)c1ccc(N)cc1 | 124 | 30.4 | 5.2 | 15.5 | 3.2 | 0.9 | 22 | 5.8
5 | CNc1nc2ccc(S(=O)(=O)N(CC(C)C)C[C@@H](O)[C@H](Cc3ccccc3)NC(=O)O[C@H]3CO[C@H]4OC[C@H](OC(=O)NCc5ccccc5)[C@H]43)cc2o1 | 13.9 | 26.7 | 4 | 7.2 | 1.2 | 0.7 | 2.4 | 5.8
6 | CC(C)CN(C[C@@H](O)[C@H](Cc1ccccc1)NC(=O)O[C@H]1CO[C@H]2OC[C@H](Cl)[C@H]21)S(=O)(=O)c1ccc(N)cc1 | 31.6 | 4.6 | 1.5 | 2.8 | 7.5 | 4 | 85 | 0.4
7 | CNc1nc2ccc(S(=O)(=O)N(CC(C)C)C[C@@H](O)[C@H](Cc3ccccc3)NC(=O)O[C@H]3CO[C@H]4OC[C@H](NC(=O)OCc5ccccc5)[C@H]43)cc2o1 | 7.5 | 16.6 | 1 | 2.4 | 0.6 | 0.3 | 2 | 3.8
8 | CNc1nc2ccc(S(=O)(=O)N(CC(C)C)C[C@@H](O)[C@H](Cc3ccccc3)NC(=O)O[C@H]3CO[C@H]4OC[C@H](F)[C@H]43)cc2o1 | 2.8 | 8.4 | 0.7 | 0.8 | 1.2 | 0.9 | 4.1 | 0.7
9 | CNc1nc2ccc(S(=O)(=O)N(CC(C)C)C[C@@H](O)[C@H](Cc3ccccc3)NC(=O)O[C@H]3CO[C@H]4OC[C@H](Cl)[C@H]43)cc2o1 | 2.1 | 4.2 | 0.7 | 0.7 | 1.6 | 1.6 | 4.6 | 0.5
10 | CNC(=O)CO[C@H]1CO[C@@H]2OC[C@H](OC(=O)N[C@@H](Cc3ccccc3)[C@H](O)CN(CC(C)C)S(=O)(=O)c3ccc4nc(NC)oc4c3)[C@@H]21 | 204 | 376 | 68.5 | 151 | 0.3 | 0.1 | 0.4 | 460
11 | CNc1nc2ccc(S(=O)(=O)N(CC(C)C)C[C@@H](O)[C@H](Cc3ccccc3)NC(=O)O[C@H]3CO[C@H]4OC[C@H](OCCC(F)(F)F)[C@H]43)cc2o1 | 2.8 | 8.2 | 0.8 | 0.9 | 1.9 | 1.6 | 5.9 | 0.5
12 | CNC(=O)CO[C@H]1CO[C@@H]2OC[C@H](OC(=O)N[C@@H](Cc3ccccc3)[C@H](O)CN(CC(C)C)S(=O)(=O)c3ccc(OC)cc3)[C@@H]21 | 15.7 | 16.1 | 8.3 | 14.3 | 2.1 | 1.2 | 2.3 | 6.9
13 | CC(C)CN(C[C@@H](O)[C@H](Cc1ccccc1)NC(=O)O[C@H]1CO[C@H]2OC[C@H](OCC(=O)NCc3ccccc3)[C@H]21)S(=O)(=O)c1ccc(N)cc1 | 35.2 | 93.5 | 9.3 | 10.8 | 0.7 | 0.6 | 2.2 | 16
14 | CNc1nc2ccc(S(=O)(=O)N(CC(C)C)C[C@@H](O)[C@H](Cc3ccccc3)NC(=O)O[C@H]3CO[C@H]4OC[C@H](OCC(=O)NCc5ccccc5)[C@H]43)cc2o1 | 15.1 | 102 | 6.4 | 13.4 | 0.5 | 0.3 | 0.6 | 25
15 | C=C(F)CO[C@H]1CO[C@@H]2OC[C@H](OC(=O)N[C@@H](Cc3ccccc3)[C@H](O)CN(CC(C)C)S(=O)(=O)c3ccc4nc(NC)oc4c3)[C@@H]21 | 2.3 | 2.2 | 0.5 | 0.8 | 1.2 | 1.4 | 6.1 | 0.4
16 | COc1ccc(S(=O)(=O)N(CC(C)C)C[C@@H](O)[C@H](Cc2ccccc2)NC(=O)O[C@H]2CO[C@H]3OC[C@H](OCC(=O)N(C)C)[C@H]32)cc1 | 11.5 | 7 | 2.9 | 7 | 1.8 | 0.8 | 3 | 3.8
17 | CC(C)CN(C[C@@H](O)[C@H](Cc1ccccc1)NC(=O)O[C@H]1CO[C@H]2OC[C@H](NC(=O)OCc3ccccc3)[C@H]21)S(=O)(=O)c1ccc(N)cc1 | 82.5 | 35.2 | 1.8 | 5.7 | 1.1 | 0.4 | 16 | 5
